≈ marks a conversion by molar mass, not a printed value. Calls of active or inactive are those of the source. No cut-off for these calls is given here.
Tests used:
[1] = tested on: Plasmodium falciparum; assay: Antimalarial activity against blood stage Plasmodium falciparum D6 assessed as [3H]-hypoxanthine uptake after 24 hrs by scintillation counting; type: functional, organism-based
[2] = tested on: Plasmodium falciparum; assay: Antimalarial activity against blood stage Plasmodium falciparum TM91C235 assessed as [3H]-hypoxanthine uptake after 24 hrs by scintillation counting; type: functional, organism-based
[3] = tested on: Plasmodium berghei; assay: Antimalarial activity against Plasmodium berghei […] mouse model assessed as causal prophylactic activity at 160 mg/kg, po administered one day before infection, on day of infection and one day post infection; type: functional, organism-based; design: dose 160 mg/kg
How it was run: (§1)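 Sporozoite-challenged exoerythrocytic mouse model using P. berghei. Compound ground and suspended in hydroxyethylcellulose with Tween 80 for oral dosing, given once daily for 3 consecutive days: day before, 4 h before, and day after sporozoite inoculation. Dose in (mg/kg)/day. Mice are scored for protection (causal prophylaxis) and for delay in patency.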

[4] = Metabolic stability in mouse assessed as half life at 160 mg/kg, po by LC-MS/MS analysis; type: ADME, organism-based; design: dose 160 mg/kg, route oral
[5] = tested on: Plasmodium falciparum; assay: Antimalarial activity against blood stage Plasmodium falciparum W2 assessed as [3H]-hypoxanthine uptake after 24 hrs by scintillation counting; type: functional, organism-based
[6] = Metabolic stability in human assessed as half life at 160 mg/kg, po by LC-MS/MS analysis; type: ADME, organism-based; design: dose 160 mg/kg, route oral
[7] = Metabolic stability in human assessed as half life at 320 mg/kg, po by LC-MS/MS analysis; type: ADME, organism-based; design: dose 320 mg/kg, route oral
[8] = tested on: Plasmodium cynomolgi; assay: Antimalarial activity against Plasmodium cynomolgi infected in rhesus monkey assessed as delay in patency time at 0.316 mg/kg, po administered one day before infection, on day of infection followed by 1 day post infection; type: functional
How it was run: (§2)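 Rhesus monkeys challenged with P. cynomolgi sporozoites. Oral dosing on days −1, 0 and 1 in HECT or MC vehicle, with dose in (mg/kg)/day. Read-out is the first day of patency and the delay in patency relative to vehicle-treated controls.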

[9] = tested on: Plasmodium cynomolgi; assay: Antimalarial activity against Plasmodium cynomolgi infected in rhesus monkey assessed as delay in patency time at 50 mg/kg, po administered one day before infection, on day of infection followed by 1 day post infection; type: functional; how it was run: as §2
[10] = tested on: Plasmodium berghei; assay: Antimalarial activity against Plasmodium berghei […] mouse model assessed as delay in patency time at 40 mg/kg, po administered one day before infection, on day of infection and one day post infection; type: functional; how it was run: as §1
[11] = tested on: Plasmodium berghei; assay: Antimalarial activity against Plasmodium berghei […] mouse model assessed as delay in patency time at 160 mg/kg, po administered one day before infection, on day of infection and one day post infection; type: functional; how it was run: as §1
[12] = Metabolic stability in mouse assessed as half life at 320 mg/kg, po by LC-MS/MS analysis; type: ADME, organism-based; design: dose 320 mg/kg, route oral; settings: in vivo
[13] = tested on: Plasmodium berghei; assay: Antimalarial activity against Plasmodium berghei […] mouse model assessed as causal prophylactic activity at 320 mg/kg, po administered one day before infection, on day of infection and one day post infection; type: functional, organism-based; design: dose 320 mg/kg
How it was run: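 Sporozoite-inoculated P. berghei exoerythrocytic (EE) mouse model. Compound ground and suspended in hydroxyethylcellulose plus Tween 80 for oral dosing, given once daily for 3 consecutive days: day before, 4 h before, and day after sporozoite inoculation (days −1, 0, 1). Dose in (mg/kg)/day. Read-out is mice protected per group (causal prophylaxis) or delay in patency.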

[14] = tested on: Plasmodium berghei; assay: Antimalarial activity against Plasmodium berghei […] mouse model assessed as causal prophylactic activity at 40 mg/kg, po administered one day before infection, on day of infection and one day post infection; type: functional, organism-based; design: dose 40 mg/kg; how it was run: as §1

Row | IC50 [1] [µg/mL] | IC50 [2] [µg/mL] | half-life [4] [min] | IC50 [5] [µg/mL] | half-life [6] [min] | half-life [7] [min] | half-life [12] [min] | SMILES | Activity [3] | Time [8] [days] | Time [9] [days] | Time [10] [days] | Time [11] [days] | Activity [13] | Activity [14]
1 | 2.45 (≈ 5.03 µM) |  | > 60 | 2.58 (≈ 5.3 µM) |  | > 60 |  | CC(C)(C)N/C(=N/C1=NC(=O)CN1c1ccc(Cl)c(Cl)c1)Nc1ccc(Cl)c(Cl)c1 | inactive |  |  |  |  |  | 
2 | 3.42 (≈ 10.4 µM) | 3.31 (≈ 10.1 µM) | 40 | 2.57 (≈ 7.83 µM) | > 60 |  |  | CC(C)N1CC(=O)N=C1NC(=N)Nc1ccc(Cl)c(Cl)c1 | inactive |  |  | 6 |  |  | 
3 | 3.38 (≈ 9.49 µM) | 3.01 (≈ 8.45 µM) |  | 2.27 (≈ 6.37 µM) |  |  |  | CC/N=C(\NC1=NC(=O)CN1C(C)C)Nc1ccc(Cl)c(Cl)c1 |  |  |  |  |  |  | 
4 | > 5 | > 5 |  | > 5 |  | > 60 | 49.8 | CC(C)/N=C(\NC1=NC(=O)CN1C)Nc1ccc(Cl)c(Cl)c1 |  |  |  |  | 2 |  | 
5 | 2.75 (≈ 8.04 µM) | > 5 | > 60 | 1.01 (≈ 2.95 µM) | > 60 |  |  | CC(C)(C)N1CC(=O)N=C1NC(=N)Nc1ccc(Cl)c(Cl)c1 |  |  |  |  | 2 | Active | 
6 | 3.19 (≈ 7.74 µM) | > 1.28 | > 60 | 4.9 (≈ 11.9 µM) | > 60 |  |  | CC(C)N1CC(=O)N=C1N/C(=N\C(=O)C(C)(C)C)Nc1ccc(Cl)c(Cl)c1 |  |  | 0 |  | 3 |  | inactive
7 | 0.15 (≈ 0.375 µM) |  |  | 0.25 (≈ 0.625 µM) |  | > 60 | > 60 | CCOC(=O)/N=C(/NC1=NC(=O)CN1c1ccc(Cl)c(Cl)c1)NC(C)C |  |  |  |  |  | inactive | 

Further lines, the compound ahead of its results:

Row | SMILES | IC50 [1] [µg/mL] | IC50 [2] [µg/mL] | half-life [4] [min] | IC50 [5] [µg/mL] | half-life [6] [min] | half-life [7] [min] | half-life [12] [min] | Activity [3] | Time [8] [days] | Time [9] [days] | Time [10] [days] | Time [11] [days] | Activity [13] | Activity [14]
8 | CC(C)(C)OC(=O)/N=C(\NC1=NC(=O)CN1C(C)(C)C)Nc1ccc(Cl)c(Cl)c1 | 2.9 (≈ 6.56 µM) | > 5 | < 10 | > 5 | < 10 |  |  | Active |  |  |  |  |  | 
9 | COc1cc(C)c2c(Oc3cccc(C(F)(F)F)c3)c(OC)cc(NC(C)CCCN)c2n1 (configuration not stated) [TAFENOQUINE] |  |  |  |  |  |  |  |  | 2 |  |  |  |  | 
10 | CC(C)N1CC(=O)N=C1N/C(=N\C(=O)OC(C)(C)C)Nc1ccc(Cl)c(Cl)c1 | 1.6 (≈ 3.74 µM) | > 5 | 15.8 | 0.74 (≈ 1.73 µM) | 12.8 |  |  | Active |  | 2 |  |  |  | 
11 | CC(C)n1cc(OC(=O)C(C)(C)C)nc1N/C(=N\C(=O)C(C)(C)C)Nc1ccc(Cl)c(Cl)c1 | > 12 | > 12 | > 60 | > 12 | > 60 |  |  | inactive |  |  |  |  |  | 
12 | CN1CC(=O)N=C1N/C(=N\C(=O)OC(C)(C)C)Nc1ccc(Cl)c(Cl)c1 | 1.26 (≈ 3.15 µM) | 2.54 (≈ 6.35 µM) | < 10 | 1.72 (≈ 4.3 µM) | < 10 |  |  |  |  |  | 2 | 1 |  | 
13 | CC(C)/N=C(\NC1=NC(=O)CN1C(C)C)Nc1ccc(Cl)c(Cl)c1 | 1.65 (≈ 4.46 µM) | > 5 |  | 0.37 (≈ 0.999 µM) |  | 53 | 17 |  |  | 4 |  | 1 | Active | 
14 | CC(C)N1CC(=O)N=C1N/C(=N\C12CC3CC(CC(C3)C1)C2)Nc1ccc(Cl)c(Cl)c1 | 1.55 (≈ 3.35 µM) | 2.6 (≈ 5.62 µM) | 22.3 | 2.51 (≈ 5.43 µM) | 20.9 |  |  | inactive |  |  |  |  |  | 

— ChEMBL document CHEMBL1828547, “Synthesis and antimalarial activity of 2-guanidino-4-oxoimidazoline derivatives” (J Med Chem, 2011)
